Measured values taken from ChEMBL document CHEMBL1154927, “Photooxidation and Phototoxicity of pi-extended squaraines” (J Med Chem, 2010).
Blank lines part the entries; values can stand above or below the compound they belong to. Activity calls are given as the source filed them. The calls are words filed in the database; no cut-off is given here.

Assays:
[1] = tested on: HeLa; assay: Induction of apoptosis in human HeLa cells assessed as apoptotic bodies at 9.6 uM for 3 hrs followed by 15 J/mc2 measured 72 hrs irradiation by propidium iodide staining; format: functional, cell-based
Outline: (§1)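 HeLa cells (2.5 × 10^5, six-well) were treated with squaraine the next day and photoactivated. The medium was then replaced with fresh medium containing Hoechst and PI (both 2 μg/mL). Living cells were time-lapse imaged at 37 °C, 5% CO2 over 72 h, with necrotic (PI-red, swollen) and apoptotic (shrinkage, blebbing, apoptotic bodies) morphology scored. Controls had no squaraine.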

[2] = tested on: HeLa; assay: Photocytotoxicity against human HeLa cells assessed as necrotic cells at 9.6 uM for 3 hrs followed by 15 J/mc2 measured 72 hrs irradiation by propidium iodide staining; format: functional, cell-based; outline: as §1
[3] = tested on: HeLa; assay: Photocytotoxicity against human HeLa cells assessed as apoptotic cells at 9.6 uM for 3 hrs followed by 15 J/mc2 irradiation by annexin V/propidium iodide staining-based FACS flow cytometry (Rvb=1.3%); format: functional
[4] = tested on: HeLa; assay: Photocytotoxicity against human HeLa cells assessed as necrotic cells at 9.6 uM for 3 hrs followed by 15 J/mc2 irradiation by annexin V/propidium iodide staining-based FACS flow cytometry (Rvb=1.0%); format: functional
[5] = tested on: MCF7; assay: Photocytotoxicity against human MCF7 cells assessed as induction of lipid peroxidation-mediated malondialdehyde production at 9.6 uM for 3 hrs followed by 15 J/mc2 irradiation by TBARS assay relative to untreated control; format: functional, cell-based
[6] = tested on: MCF7; assay: Photocytotoxicity against human MCF7 cells assessed as induction of lipid peroxidation-mediated malondialdehyde production at 1.8 uM for 3 hrs followed by 15 J/mc2 irradiation by TBARS assay relative to untreated control; format: functional, cell-based
[7] = tested on: HeLa; assay: Cellular uptake in human HeLa cells assessed as localization to cytoplasm at 8 uM after 4 hrs by confocal laser microscopy; format: ADME, cell-based
Outline: (§2)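 HeLa cells seeded (2 × 10^5) on coverslips, treated 24 h later with squaraine for 3 h (figure legend states 4 h), then irradiated with a metal halogen white lamp at 15 J/cm2. Cells were fixed with PFA, permeabilized with Triton X-100 (0.1% in PBS) and nuclei stained with Hoechst. Localization was imaged by confocal laser microscopy.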

[8] = tested on: HeLa; assay: Induction of apoptosis in human HeLa cells assessed as caspase 3/7 activation at 9.6 uM for 3 hrs followed by 15 J/mc2; format: functional, cell-based
Outline: (§3)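 HeLa cells (5000/well) were incubated 3 h with squaraine and irradiated at 15 J/cm2. Caspase-3/7 activity was measured 2.5, 16 and 22 h after light using a homogeneous fluorogenic reagent (substrate 1:100 in buffer, 1:1 with sample), with ex 485/em 530 nm. Values are means ± SDs of at least two independent experiments.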

[9] = tested on: HeLa; assay: Photocytotoxicity against human HeLa cells assessed as cell growth arrest at 9.6 uM for 3 hrs followed by 15 J/mc2 irradiation measured 72 hrs after irradiation by resazurin proliferation assay; format: functional, cell-based
Outline: (§4)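 HeLa cells were given squaraine, irradiated with light (15 J/cm2), and followed for up to 72 h after light treatment for proliferation. Controls were cells treated only with light.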

[10] = tested on: HeLa; assay: Cellular uptake in human HeLa cells assessed as localization to nucleus at 8 uM after 4 hrs by confocal laser microscopy; format: ADME, cell-based; outline: as §2
[11] = tested on: HeLa; assay: Photocytotoxicity against human HeLa cells assessed as induction of lipid peroxidation-mediated malondialdehyde production at 9.6 uM for 3 hrs followed by 15 J/mc2 irradiation by TBARS assay relative to untreated control; format: functional
[12] = tested on: HeLa; assay: Photocytotoxicity against human HeLa cells assessed as necrotic cells at 1.5 uM for 3 hrs followed by 15 J/mc2 irradiation by annexin V/propidium iodide staining-based FACS flow cytometry (Rvb=1.0%); format: functional
[13] = tested on: MCF7; assay: Cytotoxicity against human MCF7 cells under dark condition at 5 uM after 24 hrs by resazurin proliferation assay; format: cell-based; conditions: mcf7, 24 h
Outline: (§5)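 Cells were seeded to reach plateau growth: HeLa and B78-H1 at 5000, HepG2 and MCF-7 at 7000 cells/well. They were exposed to increasing squaraine concentrations in the dark, with compound from DMSO diluted in medium (final DMSO <0.2%). Viability was measured by resazurin fluorescence as RFU treated/RFU untreated × 100. Values are means ± SDs of three independent experiments.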

[14] = tested on: HeLa; assay: Induction of apoptosis in human HeLa cells assessed as apoptotic bodies at 1.5 uM for 3 hrs followed by 15 J/mc2 measured 72 hrs irradiation by propidium iodide staining; format: functional, cell-based; outline: as §1
[15] = Cytotoxicity against mouse B78H1 cells under dark condition after 24 hrs by resazurin proliferation assay; format: cell-based; conditions: b78h1, 24 h; outline: as §5
[16] = tested on: HepG2; assay: Cytotoxicity against human HepG2 cells under dark condition at 5 uM after 24 hrs by resazurin proliferation assay; format: cell-based; conditions: hepg2, 24 h; outline: as §5
[17] = Photocytotoxicity against mouse B78H1 cells treated for 3 hrs followed by 15 J/mc2 irradiation measured 24 hrs after irradiation by resazurin proliferation assay; format: functional
Outline: (§6)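 Cells were seeded to reach plateau growth: HeLa and B78-H1 at 5000, HepG2 and MCF-7 at 7000 cells/well. They were incubated 3 h with increasing squaraine concentrations (DMSO stock, final DMSO <0.2%, DMSO-matched control), then irradiated 30 min with a metal halogen lamp (15 J/cm2). Resazurin proliferation was read 24 h later as % of untreated fluorescence. IC50 was estimated from dose-response plots; means ± SDs of three independent experiments.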

[18] = tested on: HeLa; assay: Cellular uptake in human HeLa cells assessed as localization to nucleus at 1 uM after 4 hrs by confocal laser microscopy; format: ADME, cell-based; outline: as §2
[19] = tested on: HepG2; assay: Photocytotoxicity against human HepG2 cells treated for 3 hrs followed by 15 J/mc2 irradiation measured 24 hrs after irradiation by resazurin proliferation assay; format: functional; outline: as §6
[20] = tested on: HeLa; assay: Photocytotoxicity against human HeLa cells assessed as induction of lipid peroxidation-mediated malondialdehyde production at 1.8 uM for 3 hrs followed by 15 J/mc2 irradiation by TBARS assay relative to untreated control; format: functional
[21] = tested on: MCF7; assay: Photocytotoxicity against human MCF7 cells treated for 3 hrs followed by 15 J/mc2 irradiation measured 24 hrs after irradiation by resazurin proliferation assay; format: functional; outline: as §6
[22] = Cytotoxicity against mouse B78H1 cells under dark condition at 5 uM after 24 hrs by resazurin proliferation assay; format: cell-based; conditions: b78h1, 24 h; outline: as §5
[23] = tested on: Mus musculus; assay: Toxicity in C57BL/6 mouse bearing mouse B78H1 cells assessed as behavioral changes at 3 umol/kg, iv measured for 1 week; format: organism-based; conditions: in vivo, 168 h
Outline: (§7)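 Squaraine given to mice at 3 μmol/kg (the dose used for PDT experiments), formulated in small unilamellar dioleoylphosphatidylcholine liposomes and injected.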

[24] = tested on: HeLa; assay: Photocytotoxicity against human HeLa cells assessed as necrotic cells at 1.5 uM for 3 hrs followed by 15 J/mc2 measured 72 hrs irradiation by propidium iodide staining; format: functional, cell-based; outline: as §1
[25] = tested on: HeLa; assay: Photocytotoxicity against human HeLa cells assessed as apoptotic cells at 1.5 uM for 3 hrs followed by 15 J/mc2 irradiation by annexin V/propidium iodide staining-based FACS flow cytometry (Rvb=1.3%); format: functional
[26] = tested on: MCF7; assay: Cytotoxicity against human MCF7 cells under dark condition after 24 hrs by resazurin proliferation assay; format: cell-based; conditions: mcf7, 24 h; outline: as §5
[27] = tested on: HeLa; assay: Cellular uptake in human HeLa cells assessed as localization to cytoplasm at 1 uM after 4 hrs by confocal laser microscopy; format: ADME, cell-based; outline: as §2
[28] = tested on: HepG2; assay: Cytotoxicity against human HepG2 cells under dark condition after 24 hrs by resazurin proliferation assay; format: cell-based; conditions: hepg2, 24 h; outline: as §5
[29] = tested on: HeLa; assay: Photocytotoxicity against human HeLa cells assessed as cell growth arrest at 1.5 uM for 3 hrs followed by 15 J/mc2 irradiation measured 72 hrs after irradiation by resazurin proliferation assay; format: functional, cell-based; outline: as §4
[30] = tested on: HeLa; assay: Cytotoxicity against human HeLa cells under dark condition after 24 hrs by resazurin proliferation assay; format: cell-based; outline: as §5
[31] = tested on: HeLa; assay: Photocytotoxicity against human HeLa cells treated for 3 hrs followed by 15 J/mc2 irradiation measured 24 hrs after irradiation by resazurin proliferation assay; format: functional; outline: as §6
[32] = tested on: HeLa; assay: Cytotoxicity against human HeLa cells under dark condition at 5 uM after 24 hrs by resazurin proliferation assay; format: cell-based; outline: as §5
[33] = tested on: HeLa; assay: Induction of apoptosis in human HeLa cells assessed as caspase 3/7 activation at 1.5 uM for 3 hrs followed by 15 J/mc2; format: functional, cell-based; outline: as §3
[34] = tested on: HUVEC; assay: Cytotoxicity against HUVEC cells under dark condition after 24 hrs by resazurin proliferation assay; format: cell-based; conditions: human
[35] = tested on: Mus musculus; assay: Toxicity in C57BL/6 mouse bearing mouse B78H1 cells assessed as mortality at 3 umol/kg, iv measured after 1 week; format: organism-based; conditions: in vivo, 168 h; outline: as §7

- Drug uptake [7]: Active
- Drug uptake [10]: Not Active
SMILES: CCCCCC[n+]1c(/C=C2\C(=O)C(c3ccc(-c4ccc(-c5ccc(C6=C([O-])/C(=C\c7sc8ccccc8[n+]7CCCCCC)C6=O)s5)s4)s3)=C2[O-])sc2ccccc21
- Activity [1]: Active
- Activity [2]: Active
- Activity [3]: 8.8%
- Activity [4]: 25.9%
- Activity [5]: Active
- Activity [6]: Active
- Activity [8]: Active
- Activity [9]: Active
- fold change (FC) [11]: 4

SMILES: CCCCCCN1/C(=C/C2=C([O-])C(=C\c3sc4ccccc4[n+]3CCCCCC)/C2=O)Sc2ccccc21
- Activity [12]: 9.5%
- Activity [13]: Toxic
- Activity [14]: Active
- Activity [15]: Non-toxic
- Activity [16]: Toxic
- Activity [17]: 80%
- Drug uptake [18]: Not Active
- Activity [19]: 80%
- fold change (FC) [20]: 4
- Activity [5]: Active
- Activity [21]: 80%
- Activity [22]: Toxic
- Activity [23]: Non-toxic
- Activity [24]: Active
- Activity [25]: 3.9%
- Activity [6]: Active
- Activity [26]: Non-toxic
- Drug uptake [27]: Active
- Activity [28]: Non-toxic
- Activity [29]: Active
- Activity [30]: Non-toxic
- Activity [31]: 80%
- Activity [32]: Toxic
- Activity [33]: Active
- Activity [34]: Non-toxic
- Activity [35]: Non-toxic
